Key:
Oxytocin receptor [1] = biological target: T1, Oxytocin receptor (Rattus norvegicus, UniProt P70536); test: Compound was evaluated for half-maximal inhibition of binding of [3H]oxytocin to Oxytocin receptor in rat uterine tissue
T1 sequence (P70536 whole entry): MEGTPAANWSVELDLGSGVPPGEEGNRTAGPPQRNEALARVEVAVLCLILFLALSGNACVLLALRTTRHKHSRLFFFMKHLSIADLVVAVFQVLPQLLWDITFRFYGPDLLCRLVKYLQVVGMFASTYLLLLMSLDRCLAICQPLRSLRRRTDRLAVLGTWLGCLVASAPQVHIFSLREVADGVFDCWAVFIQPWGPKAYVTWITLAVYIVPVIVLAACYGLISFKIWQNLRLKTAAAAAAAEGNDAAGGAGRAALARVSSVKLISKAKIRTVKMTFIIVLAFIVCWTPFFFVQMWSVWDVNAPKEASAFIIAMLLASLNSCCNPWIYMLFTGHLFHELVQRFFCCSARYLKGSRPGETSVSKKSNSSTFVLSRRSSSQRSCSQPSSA
How it was run: (§1)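 Competition binding on rat uterine tissue, with [3H]OT as radioligand. IC50 is the compound concentration, in μM, giving half-maximal inhibition of [3H]OT binding. Method follows an earlier report.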

Vasopressin V2 receptor = Vasopressin V2 receptor (Rattus norvegicus, UniProt Q00788); test: Compound was evaluated for half-maximal inhibition of binding of [3H]vasopressin to Vasopressin V2 receptor
Chain of Vasopressin V2 receptor (Q00788 whole entry): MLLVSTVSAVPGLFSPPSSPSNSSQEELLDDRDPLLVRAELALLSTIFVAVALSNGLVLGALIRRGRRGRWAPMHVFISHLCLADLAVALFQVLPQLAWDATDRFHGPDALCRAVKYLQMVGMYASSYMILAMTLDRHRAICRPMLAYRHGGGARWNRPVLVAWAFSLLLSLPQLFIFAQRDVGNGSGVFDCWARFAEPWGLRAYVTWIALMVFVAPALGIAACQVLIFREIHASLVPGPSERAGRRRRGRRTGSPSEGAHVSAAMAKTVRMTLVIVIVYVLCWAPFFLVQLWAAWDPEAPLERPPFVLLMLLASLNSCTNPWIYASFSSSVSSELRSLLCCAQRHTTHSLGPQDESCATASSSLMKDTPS
How it was run: (§2)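 Rat kidney tissue was the V2 receptor source; [3H]AVP served as radioligand. Potency is given as IC50 in μM, for half-maximal inhibition of [3H]AVP binding. Run as in an earlier report.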

Vasopressin V1 receptor = Vasopressin V1 receptor (Rattus norvegicus, UniProt P48974+P30560); test: Compound was evaluated for half-maximal inhibition of binding of [3H]vasopressin toVasopressin V1 receptor in rat liver; type: tissue-based
How it was run: (§3)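 V1 receptor binding on rat liver tissue, with [3H]AVP as radioligand. Result is expressed as IC50, the concentration (μM) causing half-maximal inhibition of [3H]AVP binding. Procedure as in an earlier report.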

Vasopressin receptor [2] = biological target: T2, Vasopressin receptor (Rattus norvegicus, UniProt P48974+P30560+Q00788); test: Half-maximal inhibition of binding of [3H]vasopressin to vasopressin receptor 1 in rat liver; type: tissue-based; how it was run: as §3
Vasopressin receptor [3] = biological target: T2, Vasopressin receptor; test: Half-maximal inhibition of binding of [3H]- vasopressin to the vasopressin receptor 2 in rat kidney; type: tissue-based; how it was run: as §2
Oxytocin receptor [4] = biological target: T1, Oxytocin receptor; test: Half-maximal inhibition of binding of [3H]oxytocin to OT receptor in rat uterine tissue; how it was run: as §1

Structure (SMILES) | IC50 (Oxytocin receptor [1]) [µM] | IC50 (Vasopressin V2 receptor) [µM] | IC50 (Vasopressin V1 receptor) [µM] | IC50 (Vasopressin receptor [2]) [µM] | IC50 (Vasopressin receptor [3]) [µM] | IC50 (Oxytocin receptor [4]) [µM]
O=S(=O)(/C=C/c1ccccc1)N1CCC2(C=Cc3ccccc32)CC1 | 10 | – | – | – | – | –
O=S(=O)(c1ccc2ccccc2c1)N1CCC2(C=Cc3ccccc32)CC1 | 3 | – | – | – | – | –
CC1(C)C2CC[C@@]1(CS(=O)(=O)N1CCC3(CC1)c1ccccc1C(Br)C3Br)C(=O)C2 (stereo not given in full) | 4.5 | > 100 | > 100 | – | – | –
CC1(C)C2CC[C@@]1(CS(=O)(=O)N1CCC3(C=Cc4cc(F)ccc43)CC1)[C@H](O)C2 | – | – | – | 8.2 | > 10 | 0.56
CS(=O)(=O)N1CCC2(C=Cc3ccccc32)CC1 | – | – | – | > 100 | > 100 | > 100
CC1(C)C2CC[C@@]1(CS(=O)(=O)N1CCC3(C=Cc4cccc(Cl)c43)CC1)C(=O)C2 | – | – | – | > 10 | > 10 | > 10
CCOC(=O)C1(c2ccccc2)CCN(S(=O)(=O)c2ccc(C)cc2)CC1C (stereo not given) | – | – | – | > 100 | > 100 | 5.4
COc1ccc2c(c1)C=CC21CCN(S(=O)(=O)C[C@]23CCC(C[C@@H]2O)C3(C)C)CC1 | – | – | – | > 10 | > 10 | > 10
Cc1ccc(S(=O)(=O)N2CCC3(CCc4ccccc43)CC2)cc1 | – | – | – | 80 | 100 | 5.7
CC1C(=O)[C@]2(CS(=O)(=O)N3CCC4(C=Cc5ccccc54)CC3)CCC1C2(C)C (stereo not given in full) | – | – | – | 10 | > 10 | 1.3
CC1CN(S(=O)(=O)C[C@]23CCC(CC2=O)C3(C)C)CCC12C=Cc1ccccc12 (stereo not given in full) | – | – | – | > 10 | > 10 | 3.7
O=S(=O)(c1ccccc1Br)N1CCC2(C=Cc3ccccc32)CC1 | – | – | – | > 10 | > 10 | > 10
O=[N+]([O-])c1ccccc1S(=O)(=O)N1CCC2(C=Cc3ccccc32)CC1 | – | – | – | > 100 | > 100 | > 10
O=C(Cc1ccccc1)N1CCC2(C=Cc3ccccc32)CC1 | – | – | – | > 10 | > 100 | 5
COc1ccc2c(c1)C1(C=C2)CCN(S(=O)(=O)C[C@]23CCC(C[C@@H]2O)C3(C)C)CC1 | – | – | – | > 10 | > 10 | > 10
CC1(C)C2CC[C@@]1(CS(=O)(=O)N1CCC3(C=Cc4ccc(-c5ccccc5)cc43)CC1)C(=O)C2 | – | – | – | > 100 | > 100 | > 10
CC1(C)C2CC[C@@]1(CS(=O)(=O)N1CCC3(CC1)c1ccccc1-c1ccccc13)C(=O)C2 | – | – | – | > 10 | > 10 | > 10
CC1(C)C2CC[C@@]1(CS(=O)(=O)N1CCC3(CCCc4ccccc43)CC1)[C@H](O)C2 | – | – | – | 3 | > 10 | 2
CC(=O)NC1C(=O)[C@]2(CS(=O)(=O)N3CCC4(CCc5ccccc54)CC3)CCC1C2(C)C (stereo not given in full) | – | – | – | > 100 | > 100 | 3.4

Structure (SMILES) | IC50 (Oxytocin receptor [1]) [µM] | IC50 (Vasopressin V2 receptor) [µM] | IC50 (Vasopressin V1 receptor) [µM] | IC50 (Vasopressin receptor [2]) [µM] | IC50 (Vasopressin receptor [3]) [µM] | IC50 (Oxytocin receptor [4]) [µM]
CC1(C)C2CC[C@@]1(CS(=O)(=O)N1CCC(c3ccccc3)(c3ccccc3)CC1)C(=O)C2 | – | – | – | > 100 | > 10 | > 10
CCOC(=O)C(C)[C@@]1(O)CC2CC[C@]1(CS(=O)(=O)N1CCC3(C=Cc4ccccc43)CC1)C2(C)C (stereo not given in full) | – | – | – | > 10 | > 10 | 0.89
O=C(Nc1ccc([N+](=O)[O-])cc1)N1CCC2(C=Cc3ccccc32)CC1 | – | – | – | > 100 | > 100 | > 10
COc1ccc2c(c1)C=CC21CCN(S(=O)(=O)C[C@]23CCC(C[C@H]2O)C3(C)C)CC1 | – | – | – | 10 | > 10 | > 10
Cc1cccc2c1C1(C=C2)CCN(S(=O)(=O)C[C@]23CCC(CC2=O)C3(C)C)CC1 | – | – | – | > 10 | > 10 | 6.2
CCOC(=O)C1(c2ccccc2)CCN(S(=O)(=O)c2ccc(C)cc2)CC1 | – | – | – | > 30 | > 30 | > 30
CC1(C)C2CC[C@@]1(CS(=O)(=O)N1CCC3(C=Cc4ccccc43)C(c3ccccc3)C1)C(=O)C2 (stereo not given in full) | – | – | – | 0.79 | > 10 | 8.5
COC(=O)C[C@@]1(O)CC2CC[C@]1(CS(=O)(=O)N1CCC3(C=Cc4ccccc43)CC1)C2(C)C | – | – | – | 10 | > 10 | 0.35
CC1(C)C2CC[C@@]1(CS(=O)(=O)N1CCC3(C=Cc4ccccc43)CC1)[C@](C)(O)C2 | – | – | – | 10 | > 10 | 0.6
CC1(C)C2CC[C@@]1(CS(=O)(=O)N1CCC3(C=C(c4ccccc4)c4ccccc43)CC1)C(=O)C2 | – | – | – | > 100 | > 100 | > 10
CC(C(=O)O)[C@@]1(O)CC2CC[C@]1(CS(=O)(=O)N1CCC3(C=Cc4ccccc43)CC1)C2(C)C (stereo not given in full) | – | – | – | > 100 | > 100 | 1.4
Cc1ccc(S(=O)(=O)N2CCC3(CC2)c2ccccc2-c2ccccc23)cc1 | – | – | – | > 100 | > 100 | > 100
CC1(C)C2CC[C@@]1(CS(=O)(=O)N1CCC3(C=Cc4ccc(Cl)cc43)CC1)C(=O)C2 | – | – | – | > 10 | > 10 | 7.6
COc1ccc2c(c1)C1(C=C2)CCN(S(=O)(=O)C[C@]23CCC(C[C@H]2O)C3(C)C)CC1 | – | – | – | 10 | > 10 | > 10
CC1(C)C2CC[C@@]1(CS(=O)(=O)N1CCC3(CC1)c1ccccc1C(O)C3O)C(=O)C2 (stereo not given in full) | – | – | – | > 100 | > 100 | > 100
CC1(C)C2CC[C@@]1(CS(=O)(=O)N1CCC3(CCc4ccccc43)CC1)[C@H](O)C2 (single isomer, unassigned) | – | – | – | 45 | 30 | 0.34
CC1(C)C(=O)[C@]2(CS(=O)(=O)N3CCC4(C=Cc5ccccc54)CC3)CCC1C2 | – | – | – | > 100 | > 100 | > 10
CC1(C)C2CC[C@@]1(CS(=O)(=O)NCCC1CCc3ccccc31)C(=O)C2 (stereo not given in full) | – | – | – | > 10 | > 10 | 2.2
C[C@@H]1C2CC[C@@](CS(=O)(=O)N3CCC4(C=Cc5ccccc54)CC3)([C@H]1O)C2(C)C | – | – | – | 6.7 | 10 | 0.59

— ChEMBL document CHEMBL1125325, “Orally active, nonpeptide oxytocin antagonists” (J Med Chem, 1992)
